Sampled rows, rich in hits. Any-hit rate of the full collection: about 1.7%.
TbMetRS inhib: Trypanosoma brucei MetRS inhibition; purified T. brucei MetRS, ATP depletion, Kinase-Glo luminescence; inhibition, % at 11.9 µM; 0.4% of 360,000 active; AID 624268;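 active = inhibition above a per-plate cutoff of the control wells' mean inhibition plus 3 SD, cut at about 5.5% in these data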
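Test system – parasite MetRS enzyme · Reagent – substrates ATP, L-methionine and bulk Escherichia coli tRNA · Doses – 11.9 µM compound single dose, 0.9% DMSO · Times – 15 min enzyme-compound preincubation, 2 h reaction, 10 min detection, 25 °C · Signal – Kinase-Glo luminescence, ATP depletion format · Controls – DMSO-only wells as low control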
IDE cell activ: activators of human insulin-degrading enzyme in cells; 0.073% of 340,000 active; activation, % at 5.96 µM; AID 493087; P14735; HEK cells, FAbeta-B cleavage, fluorescence polarization; 0% vehicle, 100% cell-free pure enzyme wells;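 active = activation above the mean of all tested compounds plus 3 SD, set per screening campaign, cut at about 17% in these data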
IDE cell inh: inhibits human insulin-degrading enzyme in HEK cells; inhibition, % at 5.59 µM; AID 434962; P14735; FAbetaB cleavage, fluorescence polarization; 0.41% of 320,000 active;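 active = percent inhibition above the average of all tested compounds plus 3 SD, set per screening campaign, cut at about 16% in these data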;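 note: IDE supplied by intact live HEK cells; FP after avidin binding of uncleaved biotin substrate so inhibition keeps polarization high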
HNF4A DNA FP: change in binding of human HNF4 alpha to DNA; P41235; HNF4a-FITC DNA binding, fluorescence polarization, 1 h; activity change, % at 10 µM; 0.3% of 360,000 active; in the data active = activity change above about 30%, passing the limit was not always enough
TPT1 inhibitor: C. albicans TPT1 enzyme inhibition; recombinant caTPT1, FP RNA substrate dephosphorylation; 0.81% of 300,000 active; AID 1962; inhibition, % at 5 µM;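 active = inhibition above the mean of all tested compounds plus 3 SD, set per screening campaign, cut at about 24% in these data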
CSN inh: CSN deneddylation inhibition; AID 651999; 0.38% of 360,000 active; inhibition, % at 12.5 µM; Q92905; Purified CSN, SCF-Nedd8-OG deneddylation, fluorescence polarization;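 active = pattern-corrected inhibition above about 35%, with an unprinted fluorescence ratio check between 0.5 and 1.5, limit read from the data, passing the limit was not always enough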
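Test system: purified human Csn5 enzyme expressed in HEK293T cells. Amount: 0.24 nM enzyme. Reagent: SCFSkp2-Nedd8OG substrate at 10 nM final. Schedule: 90 min incubation of compound, enzyme and substrate at room temperature. Detection: fluorescence polarization. Read-out: % inhibition of substrate cleavage by Csn5.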
Tb MetRS conf: confirmation of Trypanosoma brucei MetRS inhibitors. inhibition, % at 11.9 µM. 93% of 1,400 active. shares compounds with TbMetRS inhib. T. brucei MetRS enzyme, luminescence (ATP depletion); in the data active = inhibition above about 7%
Jurkat tox: Jurkat T cell cytotoxicity for MetRS hits; Jurkat cells viability, ATP luminescence; inhibition, % at 8.3 µM; shares compounds with TbMetRS inhib; AID 624413; 12% of 1,400 active; in the data active = inhibition above about 15%
TbMetRS FP orth: T. brucei MetRS inhibition, orthogonal assay | 44% of 1,400 active | inhibition, % at 11.9 µM | purified T. brucei MetRS, fluorescence polarization | shares compounds with TbMetRS inhib; in the data active = inhibition above about 17%
Large screens that a line does not name were inactive (follow-up assays come after a bar, where shown).

CCOC(=O)/C=C(\C)Sc1cc(=O)oc2ccccc12	none
O=C(C/C=N\OCc1ccc([N+](=O)[O-])cc1)Nc1ccc(Cl)cc1	TbMetRS inhib 74.1 | Tb MetRS conf 101.1 | Jurkat tox inactive | TbMetRS FP orth 80.3
C=CCNC(=O)COC(=O)COc1ccc(Cl)cc1	none
C[C@H](O)[C@@H]1C(=O)N2CCc3c([nH]c4ccccc34)[C@@H]2C[C@@H]1N(C)S(=O)(=O)c1ccccc1	TbMetRS inhib 27 (no result: IDE cell activ, IDE cell inh, TPT1 inhibitor) | Tb MetRS conf 23 | Jurkat tox inactive | TbMetRS FP orth inactive
CCc1ccc2nc3sc(C(=O)N4CCc5ccccc54)c(N)c3cc2c1	none (no result: TbMetRS inhib, IDE cell activ, HNF4A DNA FP, CSN inh)
C[C@H](O)[C@@H]1CN2CCc3c([nH]c4ccccc34)[C@@H]2C[C@@H]1N(C)Cc1cc(Cl)cc(Cl)c1	TbMetRS inhib 34 (no result: IDE cell activ, IDE cell inh, TPT1 inhibitor) | Tb MetRS conf 71 | Jurkat tox inactive | TbMetRS FP orth 37
CCc1cccc(CC)c1NC(=O)CN1CCc2cc(OC)c(OC)cc2C1	none
COc1ccc2[nH]c3c(NCCC4=CCCCC4)ncnc3c2c1	TbMetRS inhib 18 (no result: IDE cell inh, TPT1 inhibitor) | Tb MetRS conf 40 | Jurkat tox 51 | TbMetRS FP orth 31
COc1ccc2[nH]c3c(NCCCOC(C)C)ncnc3c2c1	TbMetRS inhib 6.2 | Tb MetRS conf 17 | Jurkat tox inactive | TbMetRS FP orth inactive
Cc1ccc(NS(=O)(=O)c2c(C)[nH]c(C)c2C(=O)N2CCCCC2)c(Br)c1	TbMetRS inhib 24 | Tb MetRS conf 39 | Jurkat tox inactive | TbMetRS FP orth inactive
Cc1ccccc1C(=O)N(C)[C@H]1C[C@H]2c3[nH]c4ccccc4c3CCN2C(=O)[C@H]1[C@H](C)O	TbMetRS inhib 31 (no result: IDE cell activ, IDE cell inh, TPT1 inhibitor) | Tb MetRS conf 48 | Jurkat tox inactive | TbMetRS FP orth 18
O=C(/C=C/c1ccc(Cl)cc1)N1CCOCC1	none
CCOC(=O)C1(C)CCCN1C(=O)c1ccc(C(=O)OC)cc1 (stereo not given)	none (no result: IDE cell activ, IDE cell inh, TPT1 inhibitor)
Cc1ccccc1-c1cnc(C(O)c2cc(Cl)cc(Cl)c2)[nH]1 (stereo not given)	TbMetRS inhib 53.4 (no result: IDE cell activ, IDE cell inh, TPT1 inhibitor) | Tb MetRS conf 81.2 | Jurkat tox inactive | TbMetRS FP orth 56.7
CCO[C@H]1OC(C(=O)NCc2nc3ccccc3[nH]2)=C[C@@H](c2csc3ccccc23)[C@@H]1CCCO	TbMetRS inhib 7.6 | Tb MetRS conf 38.4 | Jurkat tox inactive | TbMetRS FP orth inactive
OC(c1cc(F)cc(Cl)c1)c1ncc(-c2ccc(Cl)cc2)[nH]1 (stereo not given)	TbMetRS inhib 34.3 (no result: IDE cell activ, IDE cell inh, TPT1 inhibitor) | Tb MetRS conf 68.6 | Jurkat tox inactive | TbMetRS FP orth 47.4
OCCCNc1ncnc2c1[nH]c1ccccc12	TbMetRS inhib 22 | Tb MetRS conf 39 | Jurkat tox inactive | TbMetRS FP orth 23
CCOc1ccc(CSCCNC(=S)Nc2ccccc2)cc1	TbMetRS inhib 14.4 | Tb MetRS conf 25.3 | Jurkat tox 16.4 | TbMetRS FP orth inactive
O=C(CN1CCN(S(=O)(=O)N2CCOCC2)CC1)Nc1ccc(Cl)c(Cl)c1	TbMetRS inhib 12.0 | Tb MetRS conf 33.0 | Jurkat tox inactive | TbMetRS FP orth inactive
O=C(N/N=C/c1ccc([N+](=O)[O-])o1)c1cc(-c2ccncc2)nc2ccccc12	none
O=C(CSc1nc2ccc(Cl)cc2[nH]1)NCc1ccco1	TbMetRS inhib 8.3 | Tb MetRS conf 13.0 | Jurkat tox inactive | TbMetRS FP orth inactive
COc1ccc(C(=O)N(C)[C@H]2C[C@H]3c4[nH]c5ccccc5c4CCN3C(=O)[C@H]2CO)cc1	TbMetRS inhib 44 (no result: IDE cell activ, IDE cell inh, TPT1 inhibitor) | Tb MetRS conf 62 | Jurkat tox inactive | TbMetRS FP orth 26
Cc1cccc(N=C2NC(=O)/C(=C/c3cccnc3)S2)c1C	none
COc1ccc(N=C2NC(=O)/C(=C/c3ccco3)S2)cc1	none
O=C(CSc1nc2ccc(Cl)cc2[nH]1)NCCc1ccccc1	TbMetRS inhib 42.5 | Tb MetRS conf 57.9 | Jurkat tox inactive | TbMetRS FP orth 32.8
O=C(O)c1cccc(-n2cccc2/C=C2/NC(=O)N(c3ccc(Cl)cc3)C2=O)c1	none (no result: IDE cell inh, TPT1 inhibitor)
CC(=O)OCCn1c(C)[n+](CCOC(C)=O)c2cc(Cl)c(Cl)cc21	none
C[C@@H]1CN([C@H](C)CO)C(=O)CCCn2nncc2CO[C@@H]1CN(C)S(=O)(=O)c1ccc2c(c1)OCCCO2	none (no result: IDE cell activ, IDE cell inh, TPT1 inhibitor)
CN(C(=O)CSc1nc2ccc(Cl)cc2[nH]1)C1CCS(=O)(=O)C1 (stereo not given)	TbMetRS inhib 10.5 (no result: TPT1 inhibitor) | Tb MetRS conf 36.2 | Jurkat tox inactive | TbMetRS FP orth 24.1
O=C(CSc1nc2ccc(Cl)cc2[nH]1)NCCc1ccc(Cl)cc1	TbMetRS inhib 62.5 | Tb MetRS conf 72.1 | Jurkat tox inactive | TbMetRS FP orth 41.0
Cc1ccc(/C=C(\NC(=O)c2ccccc2)C(=O)N2CCCCC2)cc1	none
C[C@H](O)[C@@H]1C(=O)N2CCc3c([nH]c4ccccc34)[C@@H]2C[C@@H]1N(C)Cc1ccc2c(c1)OCO2	TbMetRS inhib 89 (no result: IDE cell activ, IDE cell inh, TPT1 inhibitor) | Tb MetRS conf 102 | Jurkat tox inactive | TbMetRS FP orth 83
O=C(NCCCN1CCCC1)c1ccc(CS(=O)(=O)c2ccc(Cl)cc2)o1	none
C#CCOCCOCCOCCNc1nc(N2CCN(C(=O)CCCCCCCCCCNC(=O)[C@H](CCCCN)n3cc(CCO)nn3)CC2)nc(N2CCN(C(=O)CCCCCCCCCCNC(=O)[C@@H]([C@H](C)O)n3cc(C)nn3)CC2)n1	none
COc1cccc(C2CC(c3ccc(Cl)cc3Cl)Nc3nc(N)nn32)c1 (stereo not given)	TbMetRS inhib 8.3 | Tb MetRS conf 13.2 | Jurkat tox inactive | TbMetRS FP orth inactive
CCOc1ccc(CONS(=O)(=O)c2ccc(NC(C)=O)cc2)cc1Cl	TbMetRS inhib 41.6 | Tb MetRS conf 66.6 | Jurkat tox inactive | TbMetRS FP orth 56.6
CC(Cc1ccccc1)NC(=O)CCNNC(=O)c1ccncc1 (stereo not given)	none (no result: IDE cell activ, IDE cell inh, TPT1 inhibitor)
CN(C)c1ccc(-n2cccc2/C=C/[N+](=O)[O-])cc1	none
Cc1cc(-c2csc(NC(=O)c3ccc(=O)[nH]c3)n2)c(C)n1Cc1ccccc1	none
O=C(Nc1ccc2ccccc2c1)C(c1ccc(C(F)(F)F)cc1)n1c(=O)c(-c2cc3ccccc3[nH]2)nc2ccccc21 (stereo not given)	none (no result: IDE cell activ, IDE cell inh, TPT1 inhibitor)
CCCCc1c(-c2ccccc2OC)ncn1CCc1cccc(Cl)c1	TbMetRS inhib 5.8 (no result: IDE cell activ, IDE cell inh, TPT1 inhibitor) | Tb MetRS conf 15.8 | Jurkat tox 36.2 | TbMetRS FP orth inactive
COc1ccccc1N1C(=O)c2ccccc2NC1c1ccc(O)cc1 (stereo not given)	TbMetRS inhib 6.8 | Tb MetRS conf inactive | Jurkat tox inactive | TbMetRS FP orth inactive

Screening results: PubChem, several laboratories
